# Hck-Nef inh: inhibitors of human Hck kinase activated by Nef. 0.68% of 220,000 active. AID 463187. P08631. Recombinant Hck-YEEI plus Nef, Z-Lyte FRET kinase assay. inhibition, % at 20 µM;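 active = Hck-Nef kinase inhibition above about 50%, limit read from the data; inactive = inhibition below that limit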
# RBBP9 inh: inhibitors of human serine hydrolase RBBP9; inhibition, % at 7.94 µM; 0.2% of 220,000 active; AID 1515; recombinant RBBP9, FP-Rh probe fluorescence polarization; O75884;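 active = inhibition above the campaign mean of all tested compounds plus 3 SD, cut at about 14% in these data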
#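 System: RBBP9 protein / Quantity: 2.5 µM RBBP9 dispensing solution, before mixing / Also added: Serine-hydrolase probe FP-Rh, 375 nM pre-mixing / Dosing: 7.94 µM single dose, 0.794% DMSO / Timing: enzyme-compound preincubation 30 min, then probe labeling 45 min, 25 °C / Signal: FP readout at 525/598 nm / Controls: DMSO-treated enzyme wells and wells lacking RBBP9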
# RanGTP-Impb inh: inhibitors of RanGTP-importin-beta interaction, primary screen, biochemical, FRET, CFP-Ran, YFP-importin-beta, homogeneous. cell-free CFP-Ran/YFP-importin-beta FRET ratio. inhibition, % (test concentration not listed). 1.1% of 300,000 active. AID 2216;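 active = more than half of the replicate wells show a fall in the fluorescence ratio signal beyond about 16%, limit read from the data, passing the limit was not always enough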
# M18AAP inhibitor: PfM18AAP enzyme inhibition; recombinant PfM18AAP, H-Glu-NHMec fluorogenic cleavage; inhibition, % at 7.35 µM; 1.2% of 290,000 active; AID 1822;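 active = inhibition above the campaign mean inhibition over all tested compounds plus 3 SD, cut at about 28% in these data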
# Runt-SMMHC FRET: inhibitors of human RUNX1 Runt domain binding to CBFb-SMMHC. 0.74% of 220,000 active. inhibition, % at 20 µM. AID 1434. Cerulean-Runt/Venus-CBFb-SMMHC FRET ratio 530/480, 1 h. Q01196+Q13951;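 active = mean inhibition across duplicate retests at 20 µM reaching about 50%, limit read from the data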;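 also: inhibitors lower the FRET ratio by blocking Runt binding to CBFb-SMMHC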
# Target sequence (Q01196 whole entry, looked up, the tested form may be a part): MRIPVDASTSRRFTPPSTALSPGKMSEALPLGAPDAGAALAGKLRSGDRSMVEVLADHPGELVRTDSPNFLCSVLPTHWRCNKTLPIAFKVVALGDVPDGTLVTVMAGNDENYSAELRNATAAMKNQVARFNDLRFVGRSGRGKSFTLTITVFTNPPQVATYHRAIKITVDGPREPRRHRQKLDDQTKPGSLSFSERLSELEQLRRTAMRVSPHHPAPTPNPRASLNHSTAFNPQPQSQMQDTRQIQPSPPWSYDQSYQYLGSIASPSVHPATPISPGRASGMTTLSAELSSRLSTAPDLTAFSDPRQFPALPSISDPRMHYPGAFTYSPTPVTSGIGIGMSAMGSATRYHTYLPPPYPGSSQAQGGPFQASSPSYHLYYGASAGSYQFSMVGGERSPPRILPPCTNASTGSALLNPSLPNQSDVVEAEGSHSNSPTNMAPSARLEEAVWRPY
# Target sequence (Q13951 whole entry, looked up, the tested form may be a part): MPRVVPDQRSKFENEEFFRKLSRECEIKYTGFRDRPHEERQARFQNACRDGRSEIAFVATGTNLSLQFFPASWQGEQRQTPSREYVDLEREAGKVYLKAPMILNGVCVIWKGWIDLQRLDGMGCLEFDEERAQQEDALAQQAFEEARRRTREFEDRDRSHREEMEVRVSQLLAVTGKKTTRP
# Runt-CBFb FRET: Runt domain-CBFb interaction inhibition. inhibition, % at 20 µM. Cerulean-Runt/Venus-CBFb FRET ratio 530/480, 1 h. Q01196+Q13951. AID 1496. 0.46% of 220,000 active;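 active = inhibition over about 50% at 20 µM in the single-dose screen, limit read from the data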
#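 Schedule: protein complex preformed 1 h, compound exposure 1 h, room temperature, dark; test system: Cerulean-labeled Runt domain protein; amount: 100 nM per protein; buffer or medium: Tris 50 mM pH 7.5, KCl, K2SO4, 0.01% BSA; read-out: loss of energy transfer signal; detection: FRET fluorescence; controls: 5 µM unlabeled CBFb as full-inhibition high control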
# Hck-Nef confirm: Hck-Nef kinase inhibition, confirmation; shares compounds with Hck-Nef inh; Recombinant Hck-YEEI:Nef, Z-Lyte FRET kinase assay; calls only at 10 µM; 28% of 1,300 active; AID 463188;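 active = average inhibition of at least 50%, with Z-scores no higher than 3 in both the phospho-tyrosine peptide and fluorescence counterscreens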
# Hits are given with their value; - = inactive; . = no result given; + = active, no number. Shown are actives, neighbours in structure and some others; about 2.9% of the full set was active somewhere.
SMILES,Hck-Nef inh,RBBP9 inh,RanGTP-Impb inh,M18AAP inhibitor,Runt-SMMHC FRET,Runt-CBFb FRET,Hck-Nef confirm
COc1ccc(Cn2c(=S)[nH]c3ccccc3c2=O)cc1,.,.,-,-,.,.,.
COc1ccc(-c2csc(NC(=O)c3ccccc3NS(=O)(=O)c3ccc(F)c(F)c3)n2)cc1,80,-,-,-,-,-,+
O=C(CCN1CCCCCC1)c1ccccc1,-,18,.,-,-,-,.
O=C(c1nc2ccc(Cl)cn2c1CNCCn1ccnc1)N1CCCCCCC1,-,-,-,-,-,-,.
Cc1nonc1CC(=O)N1CCCC(C(=O)c2cccc(C(F)(F)F)c2)C1 (stereo unspecified),-,-,-,-,-,-,.
O=C(c1cnn(C(=O)COc2ccc(Cl)cc2)c1)c1ccccc1O,50,-,-,30,-,-,+
O=C(Nc1ccccn1)N1CCOCC1,-,-,-,-,-,-,.
COc1ccc(CCn2c(SCC(=O)Nc3cc(C)on3)nc3ccsc3c2=O)cc1OC,65,-,.,-,-,-,-
NC(=O)c1sc2nc(-c3ccccc3)c3c(c2c1N)CCCC3,-,-,-,-,-,.,.
CC(=O)OCC1=C(C(=O)O)N2C(=O)C(NC(=O)CCn3nc(C(F)(F)F)c(Br)c3C3CC3)C2SC1 (stereo unspecified),60,-,-,-,-,-,-
N#C/C(=C\c1ccc(-c2cccc([N+](=O)[O-])c2)o1)C(=O)Nc1nc(-c2cccs2)cs1,75,-,-,-,-,-,+
CCCCn1c(NS(=O)(=O)c2ccc(C)cc2)c(S(=O)(=O)c2ccccc2)c2nc3ccccc3nc21,97,-,-,-,-,-,-
NNc1nc2sc3c(c2c(=O)n1Cc1ccccc1)CCC3,-,-,-,-,-,-,.
Cc1occc1-c1nnc(SCC(=O)N(C)c2ccccc2)n1C,.,.,26,.,.,.,.
O=C(NCc1ccccn1)c1ccc(OC2CCN(Cc3ccc(F)cc3F)CC2)cc1,.,.,-,-,.,.,.
COc1ccc(C2=CC3=C(Br)C(=O)C(C)(O)C(=O)C3=CO2)cc1 (stereo unspecified),95,.,-,.,-,-,+
CCCNC(=O)[C@H]1N2C(=O)c3c(ccc(OC)c3OC)C2SC1(C)C (stereo partly specified),.,.,-,-,.,.,.
Cc1ccc(N=Cc2cc(Cc3ccccc3Cl)cc([N+](=O)[O-])c2O)c(O)c1,56,-,-,-,-,-,-
CCc1cccc(NC(=O)COC(=O)/C=C/c2cccs2)c1,.,.,-,.,.,.,.
CCN(CC)c1ccc(/C=N/N2CCN(Cc3ccccc3Cl)CC2)cc1,.,.,-,-,.,.,.
CCN(CC)c1ccc(C2C(C(=O)Nc3ccccn3)=C(C)NC3=C2C(=O)CC(C)(C)C3)cc1 (stereo unspecified),-,-,-,-,-,-,.
CCN(CC)S(=O)(=O)c1cccc(C(=O)NCCc2ccccc2)c1,-,-,-,-,.,.,.
COC(=O)c1c(-c2ccccc2Cl)noc1/C=C/N(C)C,59,-,-,-,-,-,+
COc1cccc(N=c2oc3ccc(OC)cc3cc2-c2nc3ccccc3[nH]2)c1,99,-,-,-,-,-,+
CCOC(=O)CSc1nc2c(sc(=S)n2-c2ccccc2)c(=O)n1-c1ccc(OC)cc1OC,.,.,-,30,.,.,.
SMILES,Hck-Nef inh,RBBP9 inh,RanGTP-Impb inh,M18AAP inhibitor,Runt-SMMHC FRET,Runt-CBFb FRET,Hck-Nef confirm
CCCC1CC(C)(/C(C)=N\NC(N)=S)OC1=O (stereo unspecified),-,-,-,28,-,-,.
Cc1ccc(/C=C2\SC(=S)N(C3CCS(=O)(=O)C3)C2=O)cc1 (stereo unspecified),-,-,-,-,-,-,.
Brc1ccc(C2C3=C(Nc4ncnn42)c2ccccc2OC3c2ccncc2)cc1 (stereo unspecified),73,-,-,-,-,-,+
COc1cc(OC)cc(C(=O)N=c2sc3ccccc3n2C)c1,81,-,-,-,-,-,-
Cc1ccc(S(=O)(=O)C(C#N)c2nc3ccccc3nc2OC(C)C)cc1 (stereo unspecified),-,-,-,-,-,-,.
CC1(C)CC(=O)CC(=Nc2ccc(C(=O)O)cc2)C1,-,-,45,-,-,-,.
CCC12CN3CC(CC)(CN(C1)C3c1ccc([N+](=O)[O-])o1)C2=O (stereo unspecified),50,-,-,-,-,-,-
